The source of these data is ChEMBL document CHEMBL1144012, “Indole- and indolizine-glyoxylamides displaying cytotoxicity against multidrug resistant cancer cell lines” (Bioorg Med Chem Lett, 2008).

Common to all, as to type: functional, cell-based
The nature of assay [1]: Cytotoxicity against human HL60/TX1000 cells after 72 hrs by MTT assay. The note with it: HL60/TX1000, 72 h. The essentials:
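HL-60/TX1000 cells (Taxol-resistant HL-60 subline selected by stepwise Taxol exposure; overexpress MDR1/P-glycoprotein) grown in RPMI1640 with 10% FC plus penicillin/streptomycin, split every third day, set to 2 · 10⁵ cells/mL the day before the experiment, and used in exponential growth. Compounds were diluted into medium from 1 mM DMSO stock and tested at various concentrations for 72 h. IC50 was read by […] tetrazolium assay.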
In general terms: Tetrazolium assays rely on reduction of a dye to a coloured formazan, in cell work by metabolically active cells.

For the next assay, the system named is DU-145. The assay can be described thus: Cytotoxicity against human DU145 cells after 72 hrs […]. The note with it: DU-145, 72 h.
The next assay relates to HL-60. The assay can be described thus: Cytotoxicity against human HL60 cells after 72 hrs […]. The note with it: HL-60, 72 h.
A short description of assay [2]: Cytotoxicity against human MESSA/DX5 cells after 72 hrs […]. Conditions: MES-SA/Dx5, 72 h.
A short description of assay [3]: Cytotoxicity against human MDA435 cells after 72 hrs […]. The note with it: MDA-MB-435, 72 h.
Another assay concerns P388. The assay can be described thus: Cytotoxicity against mouse P388 cells after 72 hrs […]. Conditions: P388, 72 h.
Assay [4] in a line: Cytotoxicity against human MESSA cells after 72 hrs […]. The note with it: MES-SA.

Consider `Cc1cc(NC(=O)C(=O)c2cn(Cc3ccc(Cl)cc3)c3ccccc23)on1`, for which it took 50 nM to reach half-maximal inhibition in assay [1] (IC50).

As to `Cc1ccc2cc(NC(=O)C(=O)c3cn(Cc4ccc(Cl)cc4)c4ccccc34)ccc2n1`, in assay [1], the IC50 (usually the point on the concentration scale where inhibition reaches its midpoint) worked out at 500 nM.

`O=C(Nc1ccncc1)C(=O)c1cn(Cc2ccc(Cl)cc2)c2ccccc12` [INDIBULIN] had an IC50 in assay [1] of 50 nM.

In assay [1], `CSc1nnc(NC(=O)C(=O)c2cn(Cc3ccc(Cl)cc3)c3ccccc23)s1` displayed an IC50 of 1000 nM.

Turning to `O=C(Nc1ccccn1)C(=O)c1cn(Cc2ccc(Cl)cc2)c2ccccc12`, in assay [1], the IC50 is more than 10000 nM.

Consider `O=C(Nc1ccon1)C(=O)c1cn(Cc2ccc(Cl)cc2)c2ccccc12`, for which the IC50 in assay [1] worked out at 50 nM. This lies in the double-digit nanomolar range.

Turning to `O=C(Nc1nncs1)C(=O)c1cn(Cc2ccc(Cl)cc2)c2ccccc12`, the midpoint of inhibition in assay [1], the IC50, lay at 100 nM.

In assay [1], `O=C(Nc1ccc2ncccc2c1)C(=O)c1cn(Cc2ccc(Cl)cc2)c2ccccc12` showed an IC50 of 50 nM.

In turn, `O=C(Nc1cccnc1)C(=O)c1cn(Cc2ccc(Cl)cc2)c2ccccc12` displayed an IC50 in assay [1] of 6000 nM.

With `Cc1nsc(NC(=O)C(=O)c2cn(Cc3ccc(Cl)cc3)c3ccccc23)c1Cl`, half-maximal inhibition in assay [1] (IC50) was put at 5000 nM.

As for `Cc1cnc(NC(=O)C(=O)c2cn(Cc3ccc(Cl)cc3)c3ccccc23)s1`, the midpoint of inhibition in assay [1], the IC50, lay at 50 nM.

Regarding `NC(=O)c1ccc(NC(=O)C(=O)c2cn(Cc3ccc(Cl)cc3)c3ccccc23)nc1`, 50 nM corresponded to half-maximal inhibition in assay [1] (IC50).

On to `CC(C)(C)c1csc(NC(=O)C(=O)c2cn(Cc3ccc(Cl)cc3)c3ccccc23)n1`, for which the IC50 in assay [1] came out at 5000 nM.

As to `Cc1cc(NC(=O)C(=O)c2cc(Cc3ccc(Cl)cc3)n3ccccc23)sn1`, the IC50 in assay [1] worked out at 60 nM.

Regarding `Cc1cc(NC(=O)C(=O)c2cc(Cc3ccc(C#N)cc3)n3ccccc23)sn1` [ROSABULIN], the IC50 was 50 nM with DU-145; 50 nM in the assay on HL-60; 50 nM in assay [2]; 50 nM in assay [3]; 10 nM in the assay on P388; 20 nM in assay [1]. In assay [4], inhibition was half-maximal at 10 nM (IC50).

For `O=C(Nn1cnnc1)C(=O)c1cn(Cc2ccc(Cl)cc2)c2ccccc12`, the IC50 in assay [1] is more than 10000 nM.

In assay [1], `Cc1cc(NC(=O)C(=O)c2cn(Cc3ccc(Cl)cc3)c3ccccc23)no1` returned an IC50 of 50 nM. That is a double-digit nanomolar value.

On to `O=C(Nc1noc2ccccc12)C(=O)c1cn(Cc2ccc(Cl)cc2)c2ccccc12`, for which the IC50 in assay [1] is more than 10000 nM.

Turning to `CC(=O)O[C@H]1C(=O)[C@@]2(C)[C@H]([C@H](OC(=O)c3ccccc3)[C@]3(O)C[C@H](OC(=O)[C@H](O)[C@@H](NC(=O)c4ccccc4)c4ccccc4)C(C)=C1C3(C)C)[C@]1(OC(C)=O)CO[C@@H]1C[C@@H]2O` [PACLITAXEL], the IC50 with P388 was found to be 10 nM. This lies in the double-digit nanomolar range.

Turning to `O=C(Nc1ccno1)C(=O)c1cn(Cc2ccc(Cl)cc2)c2ccccc12`, the IC50 in assay [1] worked out at 50 nM.

`C[n+]1ccc(NC(=O)C(=O)c2cn(Cc3ccc(Cl)cc3)c3ccccc23)cc1`: the IC50 in assay [1] is more than 10000 nM.

For `Cc1cc(NC(=O)C(=O)c2cn(Cc3ccc(Cl)cc3)c3ccccc23)sn1`, the IC50 in assay [1] came to 10 nM.

Consider `O=C(Nc1cccc2cccnc12)C(=O)c1cn(Cc2ccc(Cl)cc2)c2ccccc12`, for which the IC50 in assay [1] was more than 10000 nM.
